Compound activity from PubChem.
HCT116 PTEN-null: growth suppression of PTEN-null HCT116, primary screen, cell-based, CellTiter-Glo | AID 827, 2007 | 140,000 tested, 1.2% active | HCT116 PTEN-null viability, 60 h; active compounds read low | viability, % at 10 µM;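 active means viability at or below a set limit, 4 SD under the median of all tested compounds, cut at about 3.7% in these data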;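 further: PTEN knockout HCT116 line with beta catenin targeted HCT116 as companion control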
HCT116 bCat-KO: primary screen for growth suppressors in beta-catenin knockout HCT116 cells (colon tumor, human); 140,000 tested, 1.5% active; HCT116 beta-catenin knockout viability, CellTiter-Glo, 60 h; active compounds read low; viability, % at 10 µM;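 active means viability at or under a set limit, the compound median less 4 SD, cut at about 6% in these data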;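 further: 0% = Hyamine 1622 control at 20 µM and 100% = untreated cell control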
HUVEC inhibit: inhibitors of HUVEC proliferation, primary screen, cell-based, 384-well | CellTiter-Glo luminescence, 72 h; active compounds read low | viability, % at 10 µM (by protocol) | 86,000 tested, 1.1% active | AID 648, 2007;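 active means viability at or below 30%; inactive means viability above 30%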;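 further: 100% = median luminescence of DMSO-only cell control wells on each plate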
H69AR inhibit: proliferation blockers of H69AR lung cancer cells, primary screen, cell-based, human, 86K library; H69AR lung tumor viability, ATP luminescence, 72 h; active compounds read low; 85,000 tested, 6% active; viability, % at 10 µM;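 active means viability at or below 40%; inactive means viability above 40%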;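 further: multidrug resistant small cell line overexpressing MRP-1 efflux transporter; 100% = mean luminescence of untreated control wells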
Lung fibro prol: antiproliferative effect on LL 47 fibroblasts – human, LL 47 cells, CellTiter-Glo luminescence, primary screen; 85,000 tested, 1.1% active; viability, % at 10 µM; LL 47 human lung fibroblast viability, ATP luminescence; active compounds read low;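 active means viability at or below 50% in the single dose screen; inactive means viability above 50%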;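 further: compound exposure lasted 72 h before the ATP readout; 100% = median luminescence of untreated cell-only wells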
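Signal: luminescent ATP detection, CellTiter-Glo; assay system: LL 47 human lung fibroblasts; input: 1,150 cells/well; incubation: overnight cell rest, 72 h compound treatment at 37 °C; measure: % viability versus median cells-only luminescence; medium: IMEM growth medium with 15% fetal bovine serum; dosing: compound addition at 0.1% DMSO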
An asterisk follows results filed as active; / = no result shown. The entries come from a sample that favours hits as a whole.

SMILES	HCT116 PTEN-null	HCT116 bCat-KO	HUVEC inhibit	H69AR inhibit	Lung fibro prol
Fc1ccc(OCc2nnc(SCCN3CCOCC3)o2)cc1	94	90	99	105	98
CC(C)(CNC(=O)c1ccc([N+](=O)[O-])c(Cl)c1)CNC(=O)c1ccc([N+](=O)[O-])c(Cl)c1	2.1*	2.0*	/	/	/
Cc1ccc(Nc2cc(C)nn2-c2nc(C)cc(=O)[nH]2)cc1	1.5*	2.0*	30*	1.4*	4.5*
O=C(NC(Cc1c[nH]c2ccccc12)C(=O)OCC(=O)c1cccc2ccccc12)c1cccs1 (centres undefined)	90	89	/	/	/
Cc1ccc(C(=O)n2nnc3ccccc32)cc1	/	/	97	92	99
CC1(c2cccc3ccccc23)NC(=O)N(CC(=O)NC2CCS(=O)(=O)C2)C1=O (centres undefined)	93	92	/	/	/
Cc1ccc(S(=O)(=O)c2nc(-c3ccc(F)cc3)oc2SCC(=O)NCC2CCCO2)cc1 (centres undefined)	25	38	71	28*	62
COc1cc(/C=C2\C(=O)N(CCC#N)N=C2C)c(Br)cc1OC(C)C	77	84	69	16*	85
COc1ccc(-c2nc3c(c4nnc(SC(C)C(=O)Nc5ccccc5)n24)COC(C)(C)C3)cc1 (centres undefined)	38	5.2*	/	/	/
COc1cccc(/C=N/n2c(N)c(S(=O)(=O)c3cccs3)c3nc4ccccc4nc32)c1OC	2.8*	2.1*	/	/	/
COc1ccccc1C(=O)/C=C/c1ccc(N2CCCCC2)c([N+](=O)[O-])c1	1.4*	1.5*	/	/	/
COc1cccc(/C=C/C(=O)c2c(O)cc(C)oc2=O)c1O	62	54	61	4.0*	69
N/C(Cc1ccc(Cl)cc1)=N\OC(=O)C1CCCCC1	101	95	/	/	/
COc1cc(-c2nnc(CSc3nnc(Nc4ccc(Oc5ccccc5)cc4)s3)o2)cc(OC)c1OC	67	70	/	/	/
CCC1Oc2ccc(C)cc2N(CC(=O)N(Cc2ccc(C)o2)C2CC(C)(C)NC(C)(C)C2)C1=O (centres undefined)	12	21	73	32*	84
CC(=O)Nc1ccc(S(=O)(=O)N2CCN(c3cccc(C)c3C)CC2)cc1	35	27	59	37*	93
O=C(NNC(=O)c1cccnc1SCc1cccc([N+](=O)[O-])c1)c1ccccn1	10	6.0*	/	/	/
COc1ccc(NC(=O)NN(C(=O)c2ccccc2)C(C)(C)C)cc1	93	87	/	/	/
CCn1cc(C(=O)NCc2ccc3c(c2)OCO3)c(=O)c2cc(F)c(N3CCN(C)CC3)cc21	2.3*	2.5*	79	21*	92
CCCCCOc1ccc(CSC(=N)N)cc1[N+](=O)[O-]	1.3*	1.9*	/	/	/
CC(=O)N(Cc1ccc(F)cc1)C1=C(NCc2ccccc2)C(=O)c2ccccc2C1=O	1.2*	1.4*	3.4*	3.5*	2.6*
CCOc1cc(CNCCc2ccc(S(N)(=O)=O)cc2)cc(Cl)c1OCc1ccccc1	1.9*	1.5*	/	/	/
CCSc1nnc(NC(=O)c2cnccn2)s1	/	/	97	49	/
O=C(N/N=C\C=C\c1ccco1)c1cc(-c2ccc3ccccc3c2)n[nH]1	3.6*	7	/	/	/
O=C(/C=C(/c1ccc(Cl)cc1)n1cncn1)c1ccccc1	92	92	/	/	/
SMILES	HCT116 PTEN-null	HCT116 bCat-KO	HUVEC inhibit	H69AR inhibit	Lung fibro prol
c1cc2c(cc1C1CCCCC1)c1c3n2CCCNC3CCC1 (centres undefined)	0.7*	0.5*	2.7*	1.3*	2.6*
CC1=NN(c2ccccc2)C(=O)C1(C)[N+](=O)[O-] (centres undefined)	100	91	/	/	/
COC(=O)c1cc(=O)n(CCc2ccc(OC)cc2)c(=Nc2ccc(F)c(Cl)c2)s1	7	7	22*	1.7*	62
Cc1c(CCOC(=O)C23CC4CC(CC(C)(C4)C2)C3)sc[n+]1Cc1ccccc1	5	2.9*	/	/	/
C=CCNC(=O)c1cccc(C(F)(F)F)c1	91	88	/	/	/
COc1ccc2c(c1)c(=O)c(C(=O)O)c(-c1ccc3c(c1)OCO3)n2C	97	102	/	/	/
COc1cc(C(=O)NC(=S)NC(C)C)cc(OC)c1OC	104	95	/	/	/
O=C(Cn1nnc(-c2ccccc2)n1)NCc1ccco1	87	90	102	107	99
COc1nnnc2c1sc1nc(N3CCOCC3)c3c(c12)CC(C)(C)OC3	/	/	98	84	93
Cc1ccc(CNC(=O)Cn2c(=O)c3sccc3n(Cc3ccc([N+](=O)[O-])cc3)c2=O)cc1	13	22	/	/	/
